From ChEMBL document CHEMBL3407428, “Synthesis, in vitro and in vivo antitumor activity of scopoletin-cinnamic acid hybrids” (Eur J Med Chem, 2015)
pIC50: −log10 of the molar value.

Legend:
[1] = Cytotoxicity against human HCT116 cells assessed as growth inhibition at 10^-5 M after 72 hrs by MTT assay relative to control; type: functional; conditions: HCT-116, 72 h, read-out: GI
[2] = test system: A549; test: Cytotoxicity against human A549 cells assessed as growth inhibition at 10^-5 M after 72 hrs by MTT assay relative to control; type: functional; conditions: A549, 72 h, read-out: GI
[3] = test system: MDA-MB-231; test: Cytotoxicity against human MDA-MB-231 cells assessed as growth inhibition at 10^-5 M after 72 hrs by MTT assay relative to control; type: functional; conditions: MDA-MB-231, 72 h, read-out: GI
[4] = test system: MCF7; test: Cytotoxicity against human MCF7 cells assessed as growth inhibition at 10^-5 M after 72 hrs by MTT assay relative to control; type: functional; conditions: MCF7, 72 h, read-out: GI
[5] = test system: HeLa; test: Cytotoxicity against human HeLa cells assessed as growth inhibition at 10^-5 M after 72 hrs by MTT assay relative to control; type: functional; conditions: read-out: GI
[6] = test system: Lewis lung carcinoma cell line; test: Antitumor activity against mouse LLC cells allografted in C57BL/6 mouse assessed as tumor growth inhibition at 2.5 mg/kg, ip administered for 14 days measured on day 15 relative to control; type: functional; conditions: route intraperitoneal, read-out: TGI
In short: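 Female C57BL/6 mice (18–22 g) given 3 × 10^6 Lewis lung cancer cells subcutaneously in the right flank; dosing began 7 to 21 days after inoculation. Mice were randomized into groups of 10. Treatment was intraperitoneal daily for 14 days at 2.5, 5 or 10 mg/kg, with a saline control group. Tumors were excised and weighed when the mice were killed after 14 days.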

[7] = test system: A549; test: Cytotoxicity against human A549 cells assessed as growth inhibition after 72 hrs by MTT assay; type: functional, cell-based; conditions: A549, 72 h
In short: (§1)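 MTT viability assay. Cells were seeded at 5000 per well, incubated overnight, then exposed to compound at a range of concentrations for 72 h. MTT was added from a 5 mg/mL stock for 4 h, and absorbance was read at 570 nm. IC50 (50% viability inhibition) was calculated by the logit method. Each concentration was run at least three times.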

[8] = test system: Mus musculus; test: Toxicity in C57BL/6 mouse allografted with mouse LLC cells assessed as decrease in body weight at 2.5 mg/kg, ip administered for 14 days measured during compound dosing; type: organism-based; parameters: dose 2.5 mg/kg, route intraperitoneal; conditions: in vivo, 336 h
In short: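 LLC-bearing female C57BL/6 mice (18–22 g; 3 × 10^6 cells s.c., right flank) were randomized into groups of 10 and dosed i.p. daily for 14 days, with a saline control. Body weight was recorded every day from the first treatment.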

[9] = Cytotoxicity against human HCT116 cells assessed as growth inhibition after 72 hrs by MTT assay; type: functional, cell-based; conditions: HCT-116, 72 h; in short: as §1
[10] = test system: MDA-MB-231; test: Cytotoxicity against human MDA-MB-231 cells assessed as growth inhibition after 72 hrs by MTT assay; type: functional, cell-based; conditions: MDA-MB-231, 72 h; in short: as §1

Structure (SMILES) | inhibition of growth at 10 µM [1] [%] | inhibition of growth at 10 µM [2] [%] | inhibition of growth at 10 µM [3] [%] | inhibition of growth at 10 µM [4] [%] | inhibition of growth at 10 µM [5] [%] | inhibition in vivo at 2.5 mg/kg [6] [%] | pIC50 [7] | Activity [8] | pIC50 [9] | pIC50 [10]
COc1cc2ccc(=O)oc2cc1OC(=O)/C=C/c1ccc(C#N)cc1 | 13.6 | 17.9 | 14.3 | 10.5 | 13.2 | – | – | – | – | –
COc1cc2cc(NC(=O)/C=C/c3cc(OC)c(OC)c(OC)c3)c(=O)oc2cc1O | 7.11 | 4.87 | 12.9 | 18.3 | 9.45 | – | – | – | – | –
COc1cc2ccc(=O)oc2cc1OC(=O)/C=C/c1cc(OC)c(OC)c(OC)c1 | 18.9 | 20.6 | 11.8 | 18 | 0.93 | – | – | – | – | –
COc1cccc2c1C(=O)c1c(O)c3c(c(O)c1C2=O)C[C@@](O)(C(=O)CO)C[C@@H]3O[C@H]1C[C@H](N)[C@H](O)[C@H](C)O1 [DOXORUBICIN] | 79 | 92 | 89.3 | 84.9 | 82 | 52.5 | 5.89 | Toxic | 6.32 | 5.81
COc1cc2cc(NC(=O)/C=C/c3ccc(C(F)(F)F)cc3)c(=O)oc2cc1O | 17 | 26.4 | 24.6 | 12.6 | 19 | – | – | – | – | –
COc1cc2cc(NC(=O)/C=C/c3ccc(C#N)cc3)c(=O)oc2cc1O | 14.1 | 36.9 | 13.1 | 27.3 | 27.1 | – | – | – | – | –
COc1cc2ccc(=O)oc2cc1O [SCOPOLETIN] | 1.36 | 4.23 | 8.47 | 2.63 | 0.98 | – | < 4.52 | – | < 4.52 | < 4.52
COc1cc2ccc(=O)oc2cc1OC(=O)/C=C/c1ccc(Cl)cc1 | 21.1 | 2.73 | 20.3 | 22.8 | 22.4 | – | – | – | – | –
